Measured values taken from paper PMC8324497 (Cell Reports Medicine, 2021).
pIC50: −log10 of the molar value.

Tests used:
[1] = target: ERK2 (Homo sapiens, UniProt P28482); assay: ERK1/ERK2 HTRF enzymatic assay; assay type: biochemical
[2] = test system: Colo 205; assay: Cell proliferation assay; assay type: cell-based; settings: Homo sapiens, COLO 205, 72 h
Summary of the method: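 Adherent solid-tumour cells were seeded at 5,000 cells/well and allowed to attach for 16–24 h at 37°C, 5% CO2. They were exposed to the test compound at 0.0005–10 μM (3-fold serial dilutions) for 72 h. Alamar Blue was added (1X final) for 1–3 h and fluorescence read at 540 nm excitation, 590 nm emission. IC50 came from a sigmoidal variable-slope fit.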

[3] = test system: NCI-H460; assay: Cell proliferation assay; assay type: cell-based; settings: Homo sapiens, NCI-H460, 72 h
[4] = test system: Daudi; assay: Cell viability MTS assay; assay type: cell-based; settings: Homo sapiens, read-out: IC50 mean values
Summary of the method: (§1)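 Lymphoma suspension lines were grown in RPMI 1640 with 10–20% heat-inactivated FBS, 1% L-glutamine and penicillin-streptomycin at 37°C, 5% CO2. Cells were plated at 25,000/100 μL (96-well) or 250,000/mL (24-well) with DMSO 0.1% vehicle or rising compound concentrations for 24–72 h. MTS reagent was added at 1:5 and absorbance read at 490 nm. IC50 was taken from three independent experiments (mean ± SD).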

[5] = test system: JVM-2; assay: Cell viability MTS assay; assay type: cell-based; settings: Homo sapiens, JVM-2, read-out: IC50 mean values
Summary of the method: as §1

[6] = test system: SU-DHL-1; assay: Cell viability MTS assay; assay type: cell-based; settings: Homo sapiens, SU-DHL-1, read-out: IC50 mean values
Summary of the method: as §1

[7] = test system: advanced solid tumors harboring BRAF and KRAS, HRAS, and NRAS mutations; settings: phase I, early results, cited from earlier work

Chain of ERK2 (P28482 whole entry): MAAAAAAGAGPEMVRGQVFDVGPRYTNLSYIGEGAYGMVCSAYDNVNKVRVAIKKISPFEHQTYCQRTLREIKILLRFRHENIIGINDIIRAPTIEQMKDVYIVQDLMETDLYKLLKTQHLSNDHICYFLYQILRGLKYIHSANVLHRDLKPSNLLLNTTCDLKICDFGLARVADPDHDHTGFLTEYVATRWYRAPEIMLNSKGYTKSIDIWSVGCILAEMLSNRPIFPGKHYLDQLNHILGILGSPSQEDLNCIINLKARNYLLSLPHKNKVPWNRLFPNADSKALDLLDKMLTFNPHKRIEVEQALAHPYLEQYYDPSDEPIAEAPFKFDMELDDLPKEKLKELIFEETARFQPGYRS

Cc1cnc(NC2CCOCC2)nc1-n1cnc(C(=O)NC(CN)c2cc(F)cc(Cl)c2)c1 (centres unmarked) [ASN007, N-(2-amino-1-(3-chloro-5-fluorophenyl)ethyl)-1-(5-methyl-2-((tetrahydro-2H-pyran-4-yl)amino)pyrimidin-4-yl)-1H-imidazole-4-carboxamide] gave a pIC50 [1] of 8.70, a pIC50 [2] of 7.68 and a pIC50 [3] of 6.53. For the same compound, the pIC50 [4] was under 5.00, the pIC50 [5] was 5.24 and the pIC50 [6] was 5.64. For the same compound, the “duration of clinical activity” value ([7]; lasting up) was over 12 months and the tolerability [7] was “well tolerated”.
